Laboratory results taken from the array DNA melting data of Ke et al. (doi:10.1101/2024.01.08.574731).

Legend:
[1] = folding enthalpy; higher = less favourable; fluorescence melt of hairpins on a sequencing array, two-state fit; conditions: sodium 0.088 M
Procedure, shortened: (§1)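 Library hairpins on a sequenced MiSeq flow cell carried annealed Cy3 and quencher oligos, and their Cy3 fluorescence was imaged in 50 mM Na-HEPES pH 8.0 with 25 mM NaCl, in 2.5 °C steps up to 60 °C. Signals were normalised to Cy3 before quenching and to control constructs. Melting temperature and folding enthalpy were obtained from bootstrapped two-state fits, combined by inverse-variance weighting across four replicates, and the fitted temperatures were then raised by 9.35 °C to match UV melts.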

[2] = melting temperature; fluorescence melt of hairpins on a sequencing array, two-state fit, raised by 9.35 °C to match UV melts; conditions: sodium 0.088 M
Procedure, shortened: as §1

Row | Sequence | folding enthalpy [1] | Tm [2]
1 | GGTGTTGGAAACGATACC (((.(.(....).).))) | -14.2 kcal/mol | 33.2 °C
2 | GCCGAGCGAAAGCTAAGC ((..(((....)))..)) | -16.3 kcal/mol | 40 °C
3 | GTCGCTGGAAACGGTGAC (((.(.(....).).))) | -28.6 kcal/mol | 44.2 °C
4 | GATCAGCATCTGATC ((((((...)))))) | -34.2 kcal/mol | 46.7 °C
5 | GCTACCGGAAACGGTGGC ((.((((....)))).)) | -33.8 kcal/mol | 60 °C
6 | GACGGGGGAAACCCCGCC (.(((((....))))).) | -12.5 kcal/mol | 50.5 °C
7 | GACGCAGGAAACTACGTC ((((.((....)).)))) | -26.6 kcal/mol | 43.5 °C
8 | GAGACGCGAAAGCGCCTC (((.(((....))).))) | -30.3 kcal/mol | 58.7 °C
9 | GATCTGGGAGCAGATC ((((((....)))))) | -35.4 kcal/mol | 53.8 °C
10 | GTTGGATCGAAAGATAAC (((..(((....)))))) | -6.79 kcal/mol | 27.3 °C
11 | GTTCACGGAAACGTGAGC (.(((((....))))).) | -22.2 kcal/mol | 52.1 °C
12 | GACGTGCCGAAAGGCGTC (((..(((....)))))) | -13.3 kcal/mol | 46.8 °C
13 | GCGGACCACCGC ((((....)))) | -24.2 kcal/mol | 59.9 °C
14 | CGGTCGGAAACGAAGCCG ((((((....)))..))) | -24.1 kcal/mol | 38.1 °C
15 | GCCAGGCGAAAGCCCAGC ((..(((....)))..)) | -13.5 kcal/mol | 40.2 °C
16 | GGGTACGAAAGTAAGCCC ((((((....)))..))) | -20.7 kcal/mol | 40.7 °C
17 | GTGTATGGAAACATACAC (((((((....))))))) | -42 kcal/mol | 57.2 °C
18 | GTAGATGGAAACACCTAC ((((.((....)).)))) | -20.9 kcal/mol | 32.9 °C
19 | CGGTCGGAAACGATGCCG ((((((....)))..))) | -22.1 kcal/mol | 38.6 °C
20 | GATCGCTAACGCGATC ((((((....)))))) | -35.7 kcal/mol | 66.5 °C
21 | GATCACTATCGTGATC ((((((....)))))) | -41.2 kcal/mol | 55.1 °C
22 | GAAGGGGCGAAAGCCTTC (((..(((....)))))) | -9.14 kcal/mol | 35.2 °C
23 | GAGTCAGAAATGACTC ((((((....)))))) | -25 kcal/mol | 54.6 °C

Row | Sequence | folding enthalpy [1] | Tm [2]
24 | GATCCTACTTAGGATC ((((((....)))))) | -37.3 kcal/mol | 53.2 °C
25 | GCTCTGCGAAAGCAACGC ((..(((....)))..)) | -9.7 kcal/mol | 31.8 °C
26 | GCGACGCGAAAGCACCGC (((..((....))..))) | -19.7 kcal/mol | 55.8 °C
27 | GATCACGGAAACGTAATC (((.(((....))).))) | -20.3 kcal/mol | 31.5 °C
28 | GCAGGAACGAAAGTTTGC (((..(((....)))))) | -16.6 kcal/mol | 36 °C
29 | GTCCAAGGAAACTTGGAC (((((((....))))))) | -41.8 kcal/mol | 61.6 °C
30 | GTTAACGGAAACGTCAAC (((.(((....))).))) | -15.2 kcal/mol | 34.2 °C
31 | GGTCGCGAAAGCGGTACC ((((((....)))..))) | -14.5 kcal/mol | 46.5 °C
32 | GTATGGGGAAACCCACAC ((.((((....)))).)) | -18.9 kcal/mol | 35.1 °C
33 | GATCCCGGATGGGATC ((((((....)))))) | -28 kcal/mol | 67.8 °C
34 | GGTCTGCGAAAGCAACC (((.(((....)))))) | -18.8 kcal/mol | 44.6 °C
35 | GCCTGCACGAAAGTGGGC (((..(((....)))))) | -20.3 kcal/mol | 47.3 °C
36 | GAGTACGAAAGTAGTCTC ((((((....)))..))) | -23.4 kcal/mol | 49.2 °C
37 | GTAAGGCGAAAGCCGTAC (((.(((....))).))) | -14.2 kcal/mol | 53 °C
38 | GCTCTACGAAAGTACAGC (((.(((....))).))) | -21.5 kcal/mol | 35.5 °C
39 | GCGTGCGCACGC ((((....)))) | -45.7 kcal/mol | 62.2 °C
40 | GTTTTAGGAAACTAAGAC ((.((((....)))).)) | -15.7 kcal/mol | 29 °C
41 | GAGCGTGGAAACACACCC (.(.(((....))).).) | -18.9 kcal/mol | 25.4 °C
42 | GACACACGAAAGTGGGTC (((.(((....))).))) | -37.8 kcal/mol | 67.6 °C
43 | GACAACGGAAACGCTGTC ((((.((....)).)))) | -34.7 kcal/mol | 45.6 °C
44 | GACTTACCGAAAGGTGTC (((..(((....)))))) | -16.4 kcal/mol | 36.3 °C
45 | GATCCAAGATGGATC ((((((...)))))) | -34 kcal/mol | 49 °C
46 | GCGGACGCCGC ((((...)))) | -19.1 kcal/mol | 58.3 °C
